The source made the active and inactive calls. The calls are words filed in the database; no cut-off is given here.
Tests used:
[1] = biological target: T1, Mas-related G-protein coupled receptor member X1 (Homo sapiens, UniProt Q96LB2); assay: Agonist activity at human MrgprX1 expressed in HEK293 cells incubated for 2 mins by Fluo4AM dye based FLIPR assay relative to BAM8-22; type: cell-based
Outline: (§1)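 HEK293 cells stably expressing human MrgprX1 were plated at 25,000/well and grown 2 days. They were loaded with 2 μM Fluo-4 AM plus 1% Trypan Red in HBSS for 50 min at 37°C, then equilibrated 10 min at room temperature. Serially diluted compounds in HBSS were added, with BAM8-22 as positive control. FLIPR imaging ran 2 min, read as max–min fluorescence. EC50 is mean ± SD of ≥4 experiments.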

[2] = biological target: T1, Mas-related G-protein coupled receptor member X1; assay: Agonist activity at human MrgprX1 expressed in HEK293 cells incubated for 2 mins by Fluo4AM dye based FLIPR assay; type: cell-based; outline: as §1
[3] = biological target: T1, Mas-related G-protein coupled receptor member X1; assay: Agonist activity at human MrgprX1 expressed in HEK293 cells up to 100 uM incubated for 2 mins by Fluo4AM dye based FLIPR assay relative to BAM8-22; type: cell-based; outline: as §1
[4] = biological target: T1, Mas-related G-protein coupled receptor member X1; assay: Agonist activity at human MRGPRX1 in DRG neurons obtained from humanized MrgprX1 mouse assessed as inhibition of high-voltage-activated Ca2+ currents 5 uM at -80 mV holding potential; type: functional
Outline: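 DRG neurons from 3–4-week-old MrgprX1 mice, enzyme-dissociated, cultured with NGF and GDNF and used at 20–40 h. Whole-cell patch clamp of MrgprA3-GFP neurons at 21–23 °C in NMDG-Cl/5 mM BaCl2 bath, pH 7.4. Holding −80 mV, step to −40 mV 20 ms, −60 mV 20 ms, then −10 mV 40 ms evoking HVA current. P/4 leak subtraction. Currents compared before/after bath application.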

Mu-type opioid receptor = Mu-type opioid receptor (Rattus norvegicus, UniProt P33535); assay: Displacement of [3H]DAMGO from mu opioid receptor in rat brain after 60 mins by liquid scintillation counting method; type: tissue-based
[5] = biological target: T2, Mas-related G-protein coupled receptor member X1 (Mus musculus) (UniProt Q8CIP3); assay: Agonist activity at mouse MRGPRC11 expressed in KNRK cells at 40 uM by Fura2-AM dye based FLIPR assay; type: cell-based
T2 sequence (whole entry): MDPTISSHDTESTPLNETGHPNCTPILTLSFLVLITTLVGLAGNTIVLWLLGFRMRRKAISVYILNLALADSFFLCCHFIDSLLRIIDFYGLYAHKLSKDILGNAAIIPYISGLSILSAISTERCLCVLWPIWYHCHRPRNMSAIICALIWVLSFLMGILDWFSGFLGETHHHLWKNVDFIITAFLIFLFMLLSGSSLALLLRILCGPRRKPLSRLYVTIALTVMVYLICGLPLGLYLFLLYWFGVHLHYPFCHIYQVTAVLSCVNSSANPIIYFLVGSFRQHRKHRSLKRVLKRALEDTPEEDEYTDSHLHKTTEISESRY

[6] = Selectivity index, ratio of Ki for displacement of [3H]DADLE from delta opioid receptor in rat brain after 60 mins by liquid scintillation counting method to EC50 for agonist activity at human MrgprX1 expressed in HEK293 cells incubated for 2 mins by Fluo4AM dye based FLIPR assay; type: cell-based
[7] = Ratio of AUC in spinal cord to AUC in plasma of CD1 mouse at 10 mg/kg, iv administered as single dose by LC-MS/MS analysis; type: ADME, organism-based
Outline: (§2)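 Male CD1 mice (25–30 g) received a single 10 mg/kg iv dose, n=3 per time point, and were killed by CO2 at set times. Plasma came from cardiac-puncture blood spun at 3,000 g for 15 min. Spinal cords were flash frozen. Samples were extracted in acetonitrile with losartan internal standard and quantified by LC/MS/MS. Calibration covered 0.01–10 nmol/mL, built with 1/x-weighted linear regression in naive matrix.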

[8] = biological target: Kappa-type opioid receptor (Rattus norvegicus, UniProt P34975); assay: Displacement of [3H]U-69,593 from kappa opioid receptor in rat brain after 60 mins by liquid scintillation counting method; type: tissue-based
[9] = Half life in CD1 mouse at 10 mg/kg, iv administered as single dose by LC-MS/MS analysis; type: ADME, organism-based; conditions: in vivo; outline: as §2
[10] = AUC in CD1 mouse spinal cord at 10 mg/kg, iv administered as single dose by LC-MS/MS analysis; type: ADME, organism-based; conditions: in vivo; outline: as §2
[11] = AUC in CD1 mouse plasma at 10 mg/kg, iv administered as single dose by LC-MS/MS analysis; type: ADME, organism-based; conditions: in vivo; outline: as §2
[12] = Half life in mouse liver microsomes; type: ADME, Microsome
[13] = biological target: Delta-type opioid receptor (Rattus norvegicus, UniProt P33533); assay: Displacement of [3H]DADLE from delta opioid receptor in rat brain after 60 mins by liquid scintillation counting method; type: tissue-based
[14] = Selectivity index, ratio of Ki for displacement of [3H]DAMGO from mu opioid receptor in rat brain after 60 mins by liquid scintillation counting method to EC50 for agonist activity at human MrgprX1 expressed in HEK293 cells incubated for 2 mins by Fluo4AM dye based FLIPR assay; type: cell-based
[15] = Selectivity index, ratio of Ki for [3H]U-69,593 from kappa opioid receptor in rat brain after 60 mins by liquid scintillation counting method to EC50 for agonist activity at human MrgprX1 expressed in HEK293 cells incubated for 2 mins by Fluo4AM dye based FLIPR assay; type: cell-based
[16] = biological target: T1, Mas-related G-protein coupled receptor member X1; assay: Agonist activity at human MRGPRX1 in DRG neurons obtained from humanized MrgprX1 mouse assessed as inhibition of high-voltage-activated Ca2+ currents 10 uM at -80 mV holding potential; type: functional
Outline: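 DRG neurons from 3–4-week-old humanized MrgprX1 mice were dispase/collagenase-dissociated, cultured with NGF and GDNF, and used after 20–40 h. Whole-cell patch clamp was done in Ba2+/NMDG extracellular solution, pH 7.4, at 21–23°C. Cells were held at −80 mV, stepped to −40 mV, then −60 mV, then −10 mV for 40 ms to evoke HVA currents. Compound was bath-applied; P/4 leak subtraction.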

T1 sequence (Q96LB2 whole entry): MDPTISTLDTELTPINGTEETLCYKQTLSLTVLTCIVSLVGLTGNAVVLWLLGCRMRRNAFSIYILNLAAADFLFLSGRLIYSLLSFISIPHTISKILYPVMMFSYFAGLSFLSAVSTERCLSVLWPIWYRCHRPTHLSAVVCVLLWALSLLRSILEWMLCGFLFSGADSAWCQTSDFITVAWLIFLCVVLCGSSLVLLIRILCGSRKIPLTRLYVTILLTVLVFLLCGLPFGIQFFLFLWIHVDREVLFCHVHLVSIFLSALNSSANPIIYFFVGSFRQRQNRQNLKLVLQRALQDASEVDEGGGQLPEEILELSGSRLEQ
Sequence of Delta-type opioid receptor (P33533 whole entry): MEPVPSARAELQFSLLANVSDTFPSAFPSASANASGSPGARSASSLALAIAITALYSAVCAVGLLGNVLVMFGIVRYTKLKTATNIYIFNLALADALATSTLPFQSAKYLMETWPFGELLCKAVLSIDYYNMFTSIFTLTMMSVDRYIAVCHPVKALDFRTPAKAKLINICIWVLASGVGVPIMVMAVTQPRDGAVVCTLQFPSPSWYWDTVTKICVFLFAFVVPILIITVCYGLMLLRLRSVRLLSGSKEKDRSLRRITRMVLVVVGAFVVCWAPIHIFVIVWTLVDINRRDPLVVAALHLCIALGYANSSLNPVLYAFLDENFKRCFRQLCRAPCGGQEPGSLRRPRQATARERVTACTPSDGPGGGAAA
Sequence of Mu-type opioid receptor (P33535 whole entry): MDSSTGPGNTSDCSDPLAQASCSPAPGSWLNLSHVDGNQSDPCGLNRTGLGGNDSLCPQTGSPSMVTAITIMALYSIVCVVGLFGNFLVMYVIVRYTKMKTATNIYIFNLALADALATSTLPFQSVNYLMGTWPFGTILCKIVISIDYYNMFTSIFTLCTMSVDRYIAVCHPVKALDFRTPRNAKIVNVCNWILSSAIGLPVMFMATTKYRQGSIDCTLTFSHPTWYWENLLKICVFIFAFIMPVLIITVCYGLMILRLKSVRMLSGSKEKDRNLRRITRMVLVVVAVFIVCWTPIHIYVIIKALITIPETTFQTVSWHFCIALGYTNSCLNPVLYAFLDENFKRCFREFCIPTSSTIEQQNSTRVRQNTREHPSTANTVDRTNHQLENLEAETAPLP
Sequence of Kappa-type opioid receptor (P34975 whole entry): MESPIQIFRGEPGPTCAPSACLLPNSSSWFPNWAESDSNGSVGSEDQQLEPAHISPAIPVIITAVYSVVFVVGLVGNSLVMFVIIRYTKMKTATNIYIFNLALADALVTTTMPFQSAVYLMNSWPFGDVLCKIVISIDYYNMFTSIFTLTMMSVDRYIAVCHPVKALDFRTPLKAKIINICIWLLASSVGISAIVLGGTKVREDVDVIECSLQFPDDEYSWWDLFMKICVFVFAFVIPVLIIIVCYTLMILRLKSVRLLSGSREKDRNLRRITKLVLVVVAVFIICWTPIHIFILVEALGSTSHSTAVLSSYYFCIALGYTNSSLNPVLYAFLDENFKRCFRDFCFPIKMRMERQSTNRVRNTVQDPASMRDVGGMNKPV

Row | Compound | Emax [1] | EC50 [2] | further results
1 | COc1cc(CNc2ccc3c(N)nccc3c2)ccc1OCc1ccccc1 | > 95% | 3700 nM | –
2 | COc1cc(CNc2ccc(C(=N)N)cc2)ccc1OCc1cccnc1 | > 95% | 5200 nM | –
3 | COc1ccccc1S(=O)(=O)Nc1ccc(C)cc1Oc1ccc2sc(N)nc2c1 | – | > 100000 nM | Activity [3]: inactive
4 | H-VGRPEWWMDYQKRYG-OH | – | – | inhibition [4]: Active
5 | COc1ccccc1S(=O)(=O)Nc1ccc(C)cc1Oc1cccc(C(=N)N)c1 | > 95% | 3600 nM | –
6 | COc1ccccc1S(=O)(=O)Nc1ccc(C)cc1Oc1ccccc1C(=N)N | > 95% | 23000 nM | –
7 | N=C(N)c1ccc(NCc2ccc(OCc3ccccc3)cc2)cc1 | > 95% | 5200 nM | –
8 | COc1cc(CNc2cccc(C(=N)N)c2)ccc1OCc1ccccc1 | > 95% | 3300 nM | –
9 | CCCCS(=O)(=O)Nc1ccc(C)cc1Oc1ccc(C(=N)N)cc1 | > 95% | 2200 nM | –
10 | COc1cc(CNc2ccccc2C(=N)N)ccc1OCc1ccccc1 | – | > 100000 nM | inhibition [16]: inactive; Activity [3]: inactive

Continued, in another order:

Row | Emax [1] | EC50 [2] | Compound | further results
11 | > 95% | 680 nM | COc1cc(CNc2ccc(C(=N)N)cc2)ccc1OCc1ccc(-n2cccc2)cc1 | –
12 | > 95% | 160 nM | Cc1ccc(S(=O)(=O)Nc2ccc(C)cc2Oc2ccc(C(=N)N)cc2)cc1 | –
13 | > 95% | 290 nM | COc1cc(CNc2ccc(C(=N)N)cc2)ccc1OCc1ccsc1 | –
14 | > 95% | 920 nM | CCCCS(=O)(=O)Nc1cc(C)ccc1Oc1ccc(C(=N)N)cc1 | –
15 | > 95% | 2100 nM | Cc1ccc(NS(=O)(=O)c2ccc(F)cc2)c(Oc2ccc(C(=N)N)cc2)c1 | –
16 | > 95% | 150 nM | Cc1ccc(NS(=O)(=O)c2ccccc2OC(F)(F)F)c(Oc2ccc(C(=N)N)cc2)c1 | –
17 | > 95% | 300 nM | CCCCS(=O)(=O)Nc1ccccc1Oc1ccc(C(=N)N)cc1 | –
18 | > 95% | 50 nM | COc1ccccc1S(=O)(=O)Nc1ccc(C)cc1Oc1ccc2c(N)nccc2c1 | Ki (Mu-type opioid receptor): 3730 nM; Activity [5]: inactive; Ratio [6]: 50; Kp [7]: 6.3; Ki [8]: 12100 nM; half-life [9]: 19.8 min; AUC [10]: 5.66 nmol·h/g; AUC [11]: 0.9 µM·h; half-life [12]: < 15 min; Ki [13]: 2470 nM; Ratio [14]: 75; Ratio [15]: 242
19 | > 95% | 100 nM | COc1ccccc1S(=O)(=O)Nc1ccc(C)cc1Oc1ccc(C(=N)N)cc1 | Ki (Mu-type opioid receptor): 72.7 nM; Ki [8]: 1430 nM; Ki [13]: 220 nM
20 | > 95% | 1900 nM | COc1cc(CNc2ccc(C(=N)N)cc2)ccc1OCCC(C)C | –
21 | > 95% | 510 nM | COc1cc(CNc2ccc(C(=N)N)cc2)ccc1OCc1ccccc1 | inhibition [16]: Active
